Measured values collected from several papers.
Compare with care: the assays were run in different laboratories.
Effect on: cell growth or viability

| Compound | cell line | assay | setting | endpoint | result |
| --- | --- | --- | --- | --- | --- |
| Nc1nc(Cl)nc2c1ncn2[C@H]1C[C@H](O)[C@@H](CO)O1 | GISTT1 | resazurin | 72 h | IC50 | > 1000 nM |
| CC[C@@]1(O)C(=O)OCc2c1cc1n(c2=O)Cc2cc3ccccc3nc2-1 | CNSSF-539 | SRB | 48 h | GI50 | 10 nM |
| CC(=O)Nc1cccc(-n2c(=O)n(C3CC3)c(=O)c3c(Nc4ccc(I)cc4F)n(C)c(=O)c(C)c32)c1 | SW1417 | resazurin | 6.25 nM, 72 h | viability | 71.8% |
| N#Cc1ccc2c(c1)CCC(=O)c1ccccc1NC2=O | L6 |  |  | IC50 | 150000 nM |
| Cc1cc2c(cc1N1C(=O)c3cccc4c(CCCO)ccc(c34)C1=O)n(C)c(=O)n2C (racemic) | MDA-MB-453 | resazurin |  | GI50 | > 10000 nM |
| O=C1CCc2ccccc2C(=O)c2ccccc2N1 | L6 |  |  | IC50 | 230000 nM |
| CCOC(=O)n1ccn(C)c1=S | GISTT1 | resazurin | 72 h | IC50 | < 70 nM |
| O=C1Nc2cc(F)cc(F)c2C(=O)CCc2ccccc21 | L6 |  |  | IC50 | 86000 nM |
| COc1cc(CN2CCc3cc(O)ccc3C2)cc(OC)c1OC | CNSSF-539 | SRB |  | GI50 | 36 nM |
| CC[C@@]1(O)C(=O)OCc2c1cc1n(c2=O)Cc2cc3c(CN(C)C)c(O)ccc3nc2-1 | GISTT1 | resazurin | 72 h | IC50 | 80 nM |
| CN(C)CCCn1c2c(c3ccncc3c1=O)C(=O)c1ccccc1-2 | CNSSF-539 | SRB |  | GI50 | 708 nM |
| O=C1CCc2c(O)cccc2C(=O)Nc2ccccc21 | L6 |  |  | IC50 | 210000 nM |
| COc1cc2c(cc1O)CCN(Cc1cc(Br)c(OC)c(OC)c1)C2 | CNSSF-539 | SRB |  | GI50 | 177 nM |
